Source: ChEMBL document CHEMBL1122854, “Novel bis[1,6-dihydro-6,6-dimethyl-1,3,5-triazine-2,4-diamines] as antitrypanosomal agents” (1985)

Legend:
Type in all cases: functional
Mus musculus [1] = test: Antitrypanosomal activity was evaluated against Trypanosoma rhodesiense infections in mice, at dose 212 mg/kg, administered subcutaneously;Toxic; settings: route subcutaneous
In short: (§1)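 IUR/HA Swiss mice (six weeks old, 30-32 g) infected i.p. with Wellcome CT strain T. rhodesiense. A single subcutaneous dose in peanut oil was given about 2 h after inoculation, with five mice per dose level. Positive control was stilbamidine or 2-hydroxystilbamidine isethionate at 40 mg/kg. Deaths before day 4 were scored toxic, and 30-day survivors cured.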

Mus musculus [2] = test: Antitrypanosomal activity was evaluated against Trypanosoma rhodesiense infections in mice, at dose 212 mg/kg, administered subcutaneously;Cures; settings: route subcutaneous; in short: as §1
[3] = system: Trypanosoma brucei rhodesiense; test: Antitrypanosomal activity against Trypanosoma rhodesiense infections in mice, 424 mg/kg administered subcutaneously; settings: route subcutaneous; in short: as §1
[4] = system: Trypanosoma brucei rhodesiense; test: (§2) Antitrypanosomal activity was evaluated against Trypanosoma rhodesiense infections in mice, at dose 212 mg/kg, administered subcutaneously; settings: route subcutaneous
In short: (§3)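 Six-week-old IUR/HA Swiss mice (30-32 g), 5 per dose, infected ip with 0.5 mL of a 1:50 000 dilution of heparinized heart blood from donor mice infected 3 days before (Wellcome CT strain). Single sc dose in peanut oil about 2 h post-inoculation. Deaths before day 4 counted toxic. ΔMST versus untreated controls; survivors at 30 days counted cured.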

[5] = system: Trypanosoma brucei rhodesiense; test: Anti-trypanosomal activity against Trypanosoma rhodesiense infections in mice, 26 mg/kg administered subcutaneously; settings: route subcutaneous; in short: as §3
Mus musculus [6] = test: Antitrypanosomal activity was evaluated against Trypanosoma rhodesiense infections in mice, at dose 106 mg/kg, administered subcutaneously;cures; settings: route subcutaneous; in short: as §1
[7] = system: Trypanosoma brucei rhodesiense; test: Antitrypanosomal activity against Trypanosoma rhodesiense infections in mice, 106 mg/kg administered subcutaneously; settings: route subcutaneous; in short: as §3
Mus musculus [8] = test: Antitrypanosomal activity was evaluated against Trypanosoma rhodesiense infections in mice, at dose 26 mg/kg, administered subcutaneously;cures; settings: route subcutaneous; in short: as §1
[9] = system: Trypanosoma brucei rhodesiense; test: Antitrypanosomal activity was evaluated against Trypanosoma rhodesiense infections in mice, at dose 53 mg/kg, administered subcutaneously; settings: route subcutaneous; in short: as §3
Mus musculus [10] = test: Antitrypanosomal activity was evaluated against Trypanosoma rhodesiense infections in mice, at dose 26 mg/kg, administered subcutaneously;Toxic; settings: route subcutaneous; in short: as §1
[11] = system: Trypanosoma brucei rhodesiense; test: Antitrypanosomal activity was evaluated against Trypanosoma rhodesiense infections in mice, at dose 106 mg/kg, administered subcutaneously; settings: route subcutaneous; in short: as §1
[12] = system: Trypanosoma brucei rhodesiense; test: Antitrypanosomal activity against Trypanosoma rhodesiense infections in mice, 3.3 mg/kg administered subcutaneously; settings: route subcutaneous; in short: as §3
[13] = system: Trypanosoma brucei rhodesiense; test: Antitrypanosomal activity against Trypanosoma rhodesiense infections in mice, 6.6 mg/kg administered subcutaneously; settings: route subcutaneous; in short: as §3
[14] = system: Trypanosoma brucei rhodesiense; test: Antitrypanosomal activity was evaluated against Trypanosoma rhodesiense infections in mice, at dose 1.6 mg/kg, administered subcutaneously; settings: route subcutaneous; in short: as §3
Mus musculus [15] = test: Antitrypanosomal activity was evaluated against Trypanosoma rhodesiense infections in mice, at dose 13 mg/kg, administered subcutaneously; settings: route subcutaneous; in short: as §1
Mus musculus [16] = test: (§4) Antitrypanosomal activity was evaluated against Trypanosoma rhodesiense infections in mice, at dose 6.6 mg/kg, administered subcutaneously; settings: route subcutaneous; in short: as §1
Mus musculus [17] = test: Antitrypanosomal activity was evaluated against Trypanosoma rhodesiense infections in mice, at dose 3.3 mg/kg, administered subcutaneously;Toxic; settings: route subcutaneous; in short: as §1
[18] = system: Trypanosoma brucei rhodesiense; test: Antitrypanosomal activity was evaluated against Trypanosoma rhodesiense infections in mice, at dose 26 mg/kg, administered subcutaneously; settings: route subcutaneous; in short: as §1
Mus musculus [19] = test: (§5) Antitrypanosomal activity was evaluated against Trypanosoma rhodesiense infections in mice, at dose 26 mg/kg, administered subcutaneously;Cures; settings: route subcutaneous; in short: as §1
Mus musculus [20] = test: Antitrypanosomal activity was evaluated against Trypanosoma rhodesiense infections in mice, at dose 53 mg/kg, administered subcutaneously;Cures; settings: route subcutaneous; in short: as §1
Mus musculus [21] = test: (§6) Antitrypanosomal activity was evaluated against Trypanosoma rhodesiense infections in mice, at dose 106 mg/kg, administered subcutaneously;Toxic; settings: route subcutaneous; in short: as §1
Mus musculus [22] = test: as §2; settings: route subcutaneous; in short: as §1
Mus musculus [23] = test: Antitrypanosomal activity was evaluated against Trypanosoma rhodesiense infections in mice, at dose 424 mg/kg, administered subcutaneously; Cures; settings: route subcutaneous; in short: as §1
Mus musculus [24] = test: Antitrypanosomal activity was evaluated against Trypanosoma rhodesiense infections in mice, at dose 13 mg/kg, administered subcutaneously;Cures; settings: route subcutaneous; in short: as §1
Mus musculus [25] = test: Antitrypanosomal activity was evaluated against Trypanosoma rhodesiense infections in mice, at dose 3.3 mg/kg, administered subcutaneously;Cures; settings: route subcutaneous; in short: as §1
[26] = system: Trypanosoma brucei rhodesiense; test: as §6; settings: route subcutaneous; in short: as §1
Mus musculus [27] = test: Antitrypanosomal activity was evaluated against Trypanosoma rhodesiense infections in mice, at dose 53 mg/kg, administered subcutaneously;Toxic; settings: route subcutaneous; in short: as §1
Mus musculus [28] = test: as §5; settings: route subcutaneous; in short: as §3; remark: listed apart in the source
Mus musculus [29] = test: Antitrypanosomal activity was evaluated against Trypanosoma rhodesiense infections in mice, at dose 1.6mg/kg, administered subcutaneously;Cures; in short: as §1
Mus musculus [30] = test: Antitrypanosomal activity was evaluated against Trypanosoma rhodesiense infections in mice, at dose 106 mg/kg, administered subcutaneously;Cures; settings: route subcutaneous; in short: as §1
Mus musculus [31] = test: Antitrypanosomal activity was evaluated against Trypanosoma rhodesiense infections in mice, at dose 6.6 mg/kg, administered subcutaneously;Cures; settings: route subcutaneous; in short: as §1
Mus musculus [32] = test: Antitrypanosomal activity was evaluated against Trypanosoma rhodesiense infections in mice, at dose 3.3 mg/kg, administered subcutaneously; settings: route subcutaneous; in short: as §3
Mus musculus [33] = test: Antitrypanosomal activity was evaluated against Trypanosoma rhodesiense infections in mice, at dose 13mg/kg, administered subcutaneously; in short: as §3
Mus musculus [34] = test: as §4; settings: route subcutaneous; in short: as §3; remark: listed apart in the source
Mus musculus [35] = test: Antitrypanosomal activity was evaluated against Trypanosoma rhodesiense infections in mice, at dose 106 mg/kg, administered subcutaneously; Cures; settings: route subcutaneous; in short: as §1
Mus musculus [36] = test: Antitrypanosomal activity was evaluated against Trypanosoma rhodesiense infections in mice, at dose 424 mg/kg, administered subcutaneously;Toxic; settings: route subcutaneous; in short: as §1
Mus musculus [37] = test: Antitrypanosomal activity was evaluated against Trypanosoma rhodesiense infections in mice, at dose 424 mg/kg, administered subcutaneously;Cures; settings: route subcutaneous; in short: as §1
Mus musculus [38] = test: Antitrypanosomal activity was evaluated against Trypanosoma rhodesiense infections in mice, at dose 53 mg/kg, administered subcutaneously; Cures; settings: route subcutaneous; in short: as §1

`Cl.Cl.N=C(N)NC(=N)Nc1ccc(CCc2ccc(NC(=N)N=C(N)N)cc2)cc1` showed a Toxic (Mus musculus [1]) of 2, a Cures (Mus musculus [2]) of 2 and a Toxic [3] of 5. For the same molecule, the “Delta MST” value [4] was 12 days, the “Delta MST” value [5] was 3 days and the Cures (Mus musculus [6]) was 3. The “Delta MST” value [7] was 8 days, the Cures (Mus musculus [8]) was 1 and the “Delta MST” value [9] was 1.4 days.

In the case of `Cc1cc(N2C(N)=NC(N)=NC2(C)C)ccc1CCc1ccc(N2C(N)=NC(N)=NC2(C)C)cc1C.Cl.Cl`, the Toxic (Mus musculus [10]) is reported as 3, the Toxic [11] is reported as 5 and the “Delta MST” value [12] is reported as 0.4 days. The Toxic [3] was 5, the “Delta MST” value [5] was 1.4 days and the “Delta MST” value [13] was 1 days. The “Delta MST” value [14] was 0.8 days.

With `CC1(C)N=C(N)N=C(N)N1c1ccc(OCCCOc2ccc(N3C(N)=NC(N)=NC3(C)C)cc2)cc1.Cl.Cl` the Toxic (Mus musculus [15]) was 5, the Toxic [11] was 5 and the “Delta MST” value [12] was 0 days. The Toxic (Mus musculus [16]) was 5, the Toxic [3] was 5 and the Toxic (Mus musculus [17]) was 1. The “Delta MST” value [14] was 0 days and the Toxic [18] was 5.

For `CC1(C)N=C(N)N=C(N)N1c1ccc(Cc2ccc(N3C(N)=NC(N)=NC3(C)C)cc2)cc1.Cl.Cl`, the Cures (Mus musculus [19]) was 1, the Cures (Mus musculus [20]) was 2 and the “Delta MST” value [5] was 4 days. The “Delta MST” value [7] was 8 days, the Toxic (Mus musculus [21]) was 2 and the Toxic (Mus musculus [22]) was 5. The Cures (Mus musculus [23]) was 5 and the “Delta MST” value [9] was 6.5 days.

For `CC1(C)N=C(N)N=C(N)N1c1ccc2c(c1)Cc1cc(N3C(N)=NC(N)=NC3(C)C)ccc1-2.Cl.Cl`, the Cures (Mus musculus [24]) was 3, the “Delta MST” value [12] was 4 days and the Toxic (Mus musculus [1]) was 4. For the same molecule, the Toxic [3] was 5, the “Delta MST” value [4] was 26 days and the Cures (Mus musculus [25]) was 1. For the same molecule, the Cures (Mus musculus [20]) was 4, the “Delta MST” value [5] was 4.5 days and the “Delta MST” value [13] was 4.3 days. The “Delta MST” value [7] was 2 days, the Toxic [26] was 3 and the Toxic (Mus musculus [27]) was 1. The “Delta MST” value [14] was 3 days, the “Delta MST” value (Mus musculus [28]) was 3 days and the Cures (Mus musculus [29]) was 1. The Cures (Mus musculus [30]) was 1 and the Cures (Mus musculus [31]) was 2.

`CC1(C)N=C(N)N=C(N)N1c1ccc(C(c2ccc(N3C(N)=NC(N)=NC3(C)C)cc2)c2ccc(N3C(N)=NC(N)=NC3(C)C)cc2)cc1.Cl.Cl` was tested, and the “Delta MST” value (Mus musculus [32]) was -0.1 days, the Toxic [11] was 5 and the Toxic [3] was 5. The “Delta MST” value (Mus musculus [33]) was 0.1 days, the “Delta MST” value (Mus musculus [34]) was -0.1 days and the “Delta MST” value [14] was 0.1 days. For the same molecule, the Toxic [18] was 5.

With `Cl.Cl.NC1=NC(c2ccccc2)N(c2ccc(CCc3ccc(N4C(N)=NC(N)=NC4c4ccccc4)cc3)cc2)C(N)=N1` (stereo unspecified) the “Delta MST” value [12] was 0.4 days, the Cures (Mus musculus [2]) was 4 and the “Delta MST” value [4] was 2.2 days. The Cures (Mus musculus [19]) was 1, the “Delta MST” value [5] was 4.1 days and the “Delta MST” value [13] was 0 days. For the same molecule, the Cures (Mus musculus [35]) was 5, the Toxic (Mus musculus [36]) was 2 and the Cures (Mus musculus [37]) was 3. The Cures (Mus musculus [38]) was 5.
